Screening results from PubChem BioAssay.
Arr AP2 block = blocks beta-arrestin peptide binding to AP2 adaptin; FITC-arrestin peptide / GST-AP2 beads, flow cytometry; AP2 beta2 appendage carries R879A mutation; 340,000 compounds, 0.31% hits; AID 504490; inhibition, % at 10 µM;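 active = inhibition above a set limit, near 3 SD of compounds lacking own fluorescence, cut at about 54% in these data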;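 note: plate controls were DMSO wells for no effect and 5 µM unlabelled arrestin peptide for full effect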
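System: GST-AP2 R879A glutathione beads | Also added: FITC-arrestin peptide, 50 nM | Times: 12 min plus 1 h, RT | Signal: Bead flow cytometry, FITC channel | Buffer or medium: PBS with 0.05% Tween 20 and 0.1% BSA | Read-out basis: Percent drop in bead-associated FITC signal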
TAG inh = reduces triacylglycerol accumulation in H9c2 cells; Nile Red lipid (TAG) fluorescence; cells loaded with 200 µM oleic acid; 230,000 compounds, 0.66% hits; inhibition, % at 12.5 µM;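 active = pattern-corrected inhibition of lipid staining of at least 50% with the nuclear-stain viability signal not falling by more than 50%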;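 note: 0% = DMSO wells and 100% = triacsin C control wells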
Beta2AR agonist = agonists of human beta-2 adrenergic receptor inducing internalization; P07550; Am2.2-beta2AR cells, FAP receptor internalization, flow cytometry; response, % (no concentration beside the values); 340,000 compounds, 0.43% hits; AID 504454;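 active = response above a set limit, near 3 SD of response in nonfluorescent compounds, cut at about 42% in these data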
NTR1 ag = agonists of human neurotensin receptor NTR1 | NTR1-U2OS beta-arrestin-GFP spot imaging, agonist mode | activation, % at 20 µM | 330,000 compounds, 0.17% hits | AID 493036;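 active = activation at or above 40% of the spot to cytoplasm intensity ratio, with at least 20 cells analyzed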;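 note: 0% = DMSO without peptide and 100% = 100 nM NTR1 peptide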
Target sequence (P30989 whole entry, looked up): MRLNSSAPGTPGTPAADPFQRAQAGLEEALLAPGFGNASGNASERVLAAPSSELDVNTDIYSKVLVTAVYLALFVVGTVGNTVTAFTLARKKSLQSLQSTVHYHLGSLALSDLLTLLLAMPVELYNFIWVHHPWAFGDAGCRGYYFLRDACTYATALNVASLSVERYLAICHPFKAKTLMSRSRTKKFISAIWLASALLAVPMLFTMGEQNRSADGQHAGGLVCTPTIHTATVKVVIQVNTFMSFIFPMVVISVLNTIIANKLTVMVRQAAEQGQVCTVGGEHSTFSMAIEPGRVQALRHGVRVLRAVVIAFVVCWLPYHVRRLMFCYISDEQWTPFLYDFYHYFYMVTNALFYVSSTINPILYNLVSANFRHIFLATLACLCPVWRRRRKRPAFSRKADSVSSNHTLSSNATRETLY
GRK2 inh = blocks RNA aptamer binding to human GRK2. bead flow cytometry, FAM-aptamer displacement from GRK2. inhibition of aptamer binding, % at 10 µM. 330,000 compounds, 0.59% hits. AID 488847;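 active = inhibition of aptamer binding above 40%, roughly 3 SD of noise, on plates passing a quality check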;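 note: median bead fluorescence of bound FAM aptamer so fluorescent compounds give negative values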
Lipid droplet = hepatic lipid droplet formation modulation. AML12 mouse hepatocytes, oleate lipid droplets, BODIPY imaging. inhibition, % at 6.5 µM. 240,000 compounds, 0.4% hits. AID 1656;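 active = lipid droplet intensity inhibited by at least 50%, with more than 500 cells counted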
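Material – AML12 mouse liver cells · Also added – oleate loading, 100 µM · Compound dosing – 6.5 µM single-point dosing · Times – overnight treatment with compound plus oleate · Measured by – fluorescence imaging, 20x objective, two fields per well · Read-out – percent inhibition of filter-corrected integrated lipid droplet intensity per well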
Active calls of the source: *; · = no result shown; ! = repeats disagree. A selection: hits, their analogues and other compounds. The true share with any hit is near 2%.

SMILES | Arr AP2 block | TAG inh | Beta2AR agonist | NTR1 ag | GRK2 inh | Lipid droplet
COc1ccc(C(=O)NCCc2ccccc2)cc1[N+](=O)[O-] | -15 | · | 0 | -1 | 0 | -3
Cc1ccc(NS(=O)(=O)c2ccc(Br)s2)nc1 | -1 | · | -3 | 0 | 0 | -17
CC[C@H](C)Cc1cn([C@@H](CCCN=C(NC(=O)OC(C)(C)C)NC(=O)OC(C)(C)C)C(=O)NCCCCCCCCCCC(=O)N2CCN(C(=O)OC(C)(C)C)CC2)nn1 | -2 | 15 | 9 | 45* | 0 | ·
CCOC(=O)c1ccc(NC(=O)CCOc2ccccc2)cc1 | -9 | 8 | -9 | 0 | 1 | 21
CC(C)NC(=S)NCc1cccnc1 | 1 | · | -1 | -1 | 99* | 8
CC(C)(C)[C@@H]1COC(=O)[C@@H](Cc2ccc(F)cc2)C/C=C\C[C@H](CC(=O)N(CCO)Cc2ccccc2)C(=O)N1 | 4 | 4 | 8 | 4 | 0 | ·
CC1=CC(=O)c2c(O)ccc(O)c2C1=O | · | · | · | · | 46* | -1
CC(C)(C)OC(=O)NCC(=O)NNC(=O)C(C(=O)OCc1ccccc1)c1ccccc1 (configuration not stated) | 3 | · | 2 | 0 | 0 | ·
COc1ccc2cc1Oc1ccc(cc1)C[C@H]1c3c(cc(OC)c4c3Oc3c(ccc5c3[C@H](C2)N(C)CC5)O4)CCN1C | 4 | 109* | 32 | 29 | 0 | ·
O=C(CS(=O)c1ccc(C(F)(F)F)cc1[N+](=O)[O-])Oc1ccccc1 (configuration not stated) | 2 | -18 | 98* | 15 | 0 | 6
COCc1ccc(CN2CCCC(C(=O)Nc3ccccc3-c3ccc(OC)cc3)C2)o1 (configuration not stated) | 7 | · | 4 | 6 | 0 | -3
COC(=O)CCSc1cc(NCCOC(C)=O)c([N+](=O)[O-])c2nonc12 | 9 | 8 | 62* | 4 | 2 | -3
CO/N=C/C(=N\Nc1ccc(C)cc1)C(=O)c1ccc(OC)cc1 | 34 | 60* | 2 | 1 | 0 | 15
Cn1nnnc1SCC1=C(C(=O)O)N2C(=O)[C@@H](NC(=O)[C@H](O)c3ccccc3)[C@H]2SC1 | 0 | 0 | 2 | -2 | 52* | 1
COc1ccc2nc(NN=C(C)c3ccccn3)cc(C)c2c1 | 5 | 67* | 20 | · | · | ·
Cc1oc2c(c1C(=O)c1ccccc1)C(=O)C(=O)c1ccccc1-2 | 0 | -8 | 98* | 14 | 58* | ·
Cc1cccc(-c2nnc(C(C)Nc3cccc(C(=O)NC4CC4)c3)o2)c1 (configuration not stated) | · | -5 | · | · | · | ·
COc1cc(C(CCN2CCCC2)c2c(OC)cc(OC)c3c(C)cc(=O)oc23)cc(OC)c1OC (configuration not stated) | 28 | 23 | 2 | 2 | · | 32
CC(NC(=O)CNC(=S)N(Cc1cccs1)C1CCCC1)c1ccccc1 (configuration not stated) | 14 | -15 | 7 | 3 | 0 | -1
O=C(Nc1cccc(-c2nc3ccccc3[nH]2)c1)c1cccc(NC(=O)c2ccco2)c1 | 2 | · | 28 | 41* | 0 | -8
COC(=O)C=C1CCC2C3CCC4=CC(=O)CCC4(C)C3C(=O)CC12C (configuration not stated) | 4 | -9 | 94* | · | · | ·
NC(N)=N/N=C/c1ccc(OCc2ccccc2)cc1 | 10 | · | 25 | 14 | 0 | ·
Cc1nnc(NC(=O)CSc2nccn2Cc2ccccc2)s1 | 28 | 8 | 0 | 0 | 86* | 9
COc1cc2ncnc(NCc3cccc(Cl)c3)c2cc1OC | 2 | -2 | -28 | 1 | 2 | 51*
CCOc1ccc(OCCOC(=O)C2CCN(S(=O)(=O)c3ccc(C)c(C)c3)CC2)cc1 | 16 | 0 | 3 | 1 | 2 | ·
SMILES | Arr AP2 block | TAG inh | Beta2AR agonist | NTR1 ag | GRK2 inh | Lipid droplet
CC(=O)Nc1sc(C)c(C)c1C(=O)OCC(=O)NC(C)c1ccccc1 (configuration not stated) | -2 | 34 | 4 | 5 | · | ·
O=C(/C=C/c1ccco1)Nc1cccc(C(=O)Nc2ccccc2C(=O)O)c1 | 7 | 1 | -2 | 0 | 3 | -4
COc1ccc(-c2nn(-c3ccccc3)cc2/C=N/NC(=O)c2ccc(Br)o2)cc1 | 1 | 25 | 61* | 7 | 2 | ·
O=[N+]([O-])/C=C/c1cn(Cc2ccccc2)c2ccccc12 | 8 | -13 | 83* | 3 | 5 | ·
CCN(CC)c1ccc(C(=C2C=CC(=[N+](CC)CC)C=C2)c2ccccc2)cc1 | 14 | 141 | 59* | · | · | ·
CN1C(=O)c2ccccc2Sc2ccc(C(=O)O)cc21 | -12 | · | -6 | 0 | 3 | 12
CN(Cc1ccccc1)C(=O)C1CCN(S(=O)(=O)c2cccc3nsnc23)CC1 | -1 | · | 1 | 0 | 2 | -17
COc1ccccc1CCC(=O)Nc1ccc2c(c1)c(=O)n(C)n2Cc1ccc(F)cc1 | · | 34 | · | · | · | ·
Cc1noc(C(=O)Nc2cccc(Cl)c2)c1Cl | 37 | · | -9 | 0 | 2 | -2
COc1ccc(C2c3[nH]c4ccccc4c3C[C@H]3C(=O)N(C4CCN(Cc5ccccc5)CC4)CC(=O)N23)c(OC)c1 (some centres not stated) | 12 | · | 11 | 2 | 0 | 25
CCCN1CCC(=NNc2ccc(S(=O)(=O)N3CCOCC3)cc2[N+](=O)[O-])CC1 | 0 | · | 19 | 7 | 2 | -126
O=C(COc1cc2oc(=O)c3c(c2cc1Cl)CCC3)Nc1ccc(CN2CCOCC2)cc1 | 5 | · | 42* | 0 | 6 | -21
CC(C)(C)OC(=O)N1CCCC(C(=O)Nc2cccc(C(=O)N3CCCCC3)c2)C1 (configuration not stated) | 45 | -2 | -5 | · | · | ·
COc1ccc2cc1Oc1ccc(cc1)CC1c3c(cc(OC)c4c3Oc3cc5c(cc3O4)CCNC5C2)CCN1C (configuration not stated) | 10 | · | 32 | 25 | 0 | 11
CCc1ccc(NC2=NCC(c3ccccc3)S2)cc1 (configuration not stated) | 28 | -25 | 67* | 6 | 2 | -15
CN1CCN(Cc2c(O)ccc3cc(-c4ccccn4)c(=O)oc23)CC1 | 34 | 1 | 69* | 1 | 0 | 14
COc1ccc(NS(=O)(=O)c2cc(NC(=O)c3ccc(=O)[nH]n3)ccc2C)cc1 | -9 | -7 | -2 | -2 | 5 | ·
O=C(NCCCn1ccnc1)/C(=C\c1cccnc1)NC(=O)c1cccc(Br)c1 | 18 | · | -3 | -1 | 66* | 16
O=C(O)c1cccc(NC(=O)c2ccc3c(c2)C(=O)N(c2ccccc2)C3=O)c1 | -3 | · | 2 | 1 | 0 | 2
